From ChEMBL document CHEMBL5303300, “EUbOPEN Chemogenomics Library - Multiplex” (2023)
Several values for one entry are separate records, joined by “and”; a condition that tells them apart may be missing. Equal values may be shown once.

Tested on: U2OS
Assay: Multiplex assay against U2OS
Type: toxicity, cell-based
Conditions: human, number of replicates 2
Method in brief: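 Cells were classed with CellPathfinder machine-learning gating, first as Hoechst high-intensity objects or normal cells, then (normal cells) as healthy, pyknosed or fragmented nuclei, and finally (pyknosed cells) as mitotic or apoptotic. Staining of live cells at seeding used Hoechst33342, BioTracker Green Microtubule Cytoskeleton Dye, MitoTracker Red and Annexin V Alexa Fluor 680, with imaging on a CQ1 microscope at 37°C and 5% CO2 after compound addition. Tubulin, mitochondrial-mass and membrane-permeability phenotypes are per cents of healthy-nucleus cells.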

[1] = 12 h, 1 µM, compound concentration 1 uM
[2] = 12 h, 10 µM, compound concentration 10 uM
[3] = 24 h, 1 µM, compound concentration 1 uM
[4] = 24 h, 10 µM, compound concentration 10 uM
[5] = 48 h, 1 µM, compound concentration 1 uM
[6] = 48 h, 10 µM, compound concentration 10 uM

## CC(C)(C)c1cnc(CSc2cnc(NC(=O)C3CCNCC3)s2)o1 [BMS-387032]
[1]
  Population Apoptotic (%): 83% and 88%
  Population Healthy Nuclei (%): 60% and 73%
  Population Hoechst High Intensity Objects (%): 1% and 0%
  Population Membrane Permeable-Phenotype (%): 8% and 3%
  Population Mitochondria Different-Phenotype (%): 2% and 4%
  Population Mitotic Cells (%): 16% and 12%
  Population Normal (%): 98% and 100%
  Population Pyknosed Nuclei (%): 10% and 19%
  Population Tubulin-Different-Phenotype (%): 80% and 82%
  Total Cell Count: 61 and 128
[2]
  Population Apoptotic (%): 85% and 65%
  Population Healthy Nuclei (%): 32% and 71%
  Population Hoechst High Intensity Objects (%): 0% and 1%
  Population Mitochondria Different-Phenotype (%): 7% and 11%
  Population Mitotic Cells (%): 14% and 35%
  Population Normal (%): 100% and 98%
  Population Pyknosed Nuclei (%): 17% and 22%
[3]
  Population Apoptotic (%): 66% and 94%
  Population Fragmented Nuclei (%): 22% and 9%
  Population Healthy Nuclei (%): 62% and 69%
  Population Hoechst High Intensity Objects (%): 1% and 0%
  Population Membrane Permeable-Phenotype (%): 8% and 1%
  Population Mitochondria Different-Phenotype (%): 5%
  Population Normal (%): 98% and 100%
  Population Pyknosed Nuclei (%): 15% and 21%
  Population Tubulin-Different-Phenotype (%): 75% and 77%
  Total Cell Count: 60 and 163
[4]
  Population Apoptotic (%): 87% and 78%
  Population Healthy Nuclei (%): 32% and 41%
  Population Hoechst High Intensity Objects (%): 0%
  Population Mitochondria Different-Phenotype (%): 21% and 25%
  Population Mitotic Cells (%): 12% and 21%
  Population Normal (%): 100% and 99%
  Population Pyknosed Nuclei (%): 18% and 46%
  Population Tubulin-Different-Phenotype (%): 57% and 52%
[5]
  Population Apoptotic (%): 68% and 93%
  Population Fragmented Nuclei (%): 23% and 8%
  Population Healthy Nuclei (%): 55% and 66%
  Population Hoechst High Intensity Objects (%): 0%
  Population Mitochondria Different-Phenotype (%): 6% and 5%
  Population Normal (%): 100%
  Population Pyknosed Nuclei (%): 21% and 25%
  Population Tubulin-Different-Phenotype (%): 89% and 80%
  Total Cell Count: 89 and 235
[6]
  Population Apoptotic (%): 84% and 94%
  Population Healthy Nuclei (%): 21% and 9%
  Population Hoechst High Intensity Objects (%): 0% and 4%
  Population Membrane Permeable-Phenotype (%): 80% and 41%
  Population Mitochondria Different-Phenotype (%): 40% and 52%
  Population Mitotic Cells (%): 15% and 5%
  Population Normal (%): 100% and 95%
  Population Pyknosed Nuclei (%): 27% and 75%
  Population Tubulin-Different-Phenotype (%): 50% and 76%
